Screens (PubChem)
14-3-3 Bad inh – inhibitors of 14-3-3 zeta/Bad binding, primary screen, biochemical, TR-FRET, bovine 14-3-3 zeta; 14-3-3 protein zeta/delta (Bos taurus), P63103; TR-FRET 14-3-3zeta/Dy647-pBad peptide displacement, 1 h; inhibition, % at 21.7 µM; hit rate 0.71% among 220,000;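 active = inhibition above about 70%, limit read from the data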
Hck-Nef inh – inhibitors of Nef-activated human Hck kinase, primary screen, biochemical, Z-Lyte FRET, 384-well, Hck-YEEI; Tyrosine-protein kinase HCK (Homo sapiens), P08631; Recombinant Hck-YEEI plus Nef, Z-Lyte FRET kinase assay; inhibition, % at 20 µM; hit rate 0.68% among 220,000;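 active = Hck-Nef kinase inhibition above about 50%, limit read from the data; inactive = inhibition below that limit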
Target sequence (P08631 whole entry, looked up): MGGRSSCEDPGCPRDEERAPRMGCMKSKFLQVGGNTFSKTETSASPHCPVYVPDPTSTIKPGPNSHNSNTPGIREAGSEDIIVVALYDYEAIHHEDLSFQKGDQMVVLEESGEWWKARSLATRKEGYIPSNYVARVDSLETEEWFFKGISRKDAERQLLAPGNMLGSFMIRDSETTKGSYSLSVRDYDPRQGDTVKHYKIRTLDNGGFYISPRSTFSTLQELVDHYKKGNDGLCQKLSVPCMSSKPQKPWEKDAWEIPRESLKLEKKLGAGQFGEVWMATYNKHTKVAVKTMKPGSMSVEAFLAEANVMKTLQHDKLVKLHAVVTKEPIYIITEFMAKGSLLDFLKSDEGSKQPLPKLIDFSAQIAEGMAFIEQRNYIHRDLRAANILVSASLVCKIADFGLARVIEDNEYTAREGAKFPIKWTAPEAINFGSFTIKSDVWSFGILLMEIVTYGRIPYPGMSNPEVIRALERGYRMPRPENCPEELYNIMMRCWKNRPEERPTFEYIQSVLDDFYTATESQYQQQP
Tb hexokinase – Trypanosoma brucei hexokinase 1 inhibitors, primary screen, biochemical, G6PDH-coupled NADH absorbance, MLSCN library; recombinant TbHK1, G6PDH-coupled NADH A340; inhibition, % at 10 µM; hit rate 0.11% among 220,000;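 active = inhibition of 50% or more in the single-dose primary screen; inactive = inhibition below 50%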
Wee1 stabilizer – Wee1 degradation inhibitors, primary screen, cell-based, HeLa, Wee1K328M-luciferase, luminescence; HeLa Luc-Wee1K328M stability; 100% = proteasome inhibitor MG132 effect; hit rate 1.2% among 220,000; Wee1-like protein kinase (Homo sapiens), P30291; reporter increase, % at 5 µM; AID 1321, 2008;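 active = activation above the mean of all tested compounds plus 3 SD, set per screening run, cut at about 8.8% in these data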;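 also: cells exposed to compound for 20 h before luminescence read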
Mdm2 ligase inh – MDM2-luciferase reporter signal enhancers, primary screen, MDM2 E3 ligase inhibitor project, cell-based, luminescence, 1536-well; cell-based MDM2 ubiquitination luciferase reporter, 2 h; 0 = plate control, 100 = twice control, blank-subtracted; hit rate 0.11% among 210,000; E3 ubiquitin-protein ligase Mdm2 (Homo sapiens), Q00987; signal enhancement, % at 5 µM;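 active = signal enhancement of 30% or more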;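 also: luminescence tracks abundance of the self-degrading MDM2-luciferase fusion protein; higher signal means inhibition of MDM2 E3 ligase activity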
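Material: Stable MDM2–luciferase fusion reporter cells | Amount: 2000 cells seeded into each well | Dosing: One concentration, 5 µM, with 0.2% DMSO | Incubation: 4 h cell settling then 2 h compound exposure, 37 °C | Measured by: Luciferase luminescence | Read-out basis: % enhancement relative to plate controls after blank subtraction | Benchmarks: Control and blank well means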
Hck-Nef confirm – retest of Hck:Nef kinase inhibitor hits, confirmation, biochemical, Z-Lyte FRET, 384-well, p-Tyr peptide counterscreen; shares compounds with Hck-Nef inh; Recombinant Hck-YEEI:Nef, Z-Lyte FRET kinase assay; calls only at 10 µM; hit rate 28% among 1,300; AID 463188, 2010;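 active = average inhibition of at least 50%, with Z-scores no higher than 3 in both the phospho-tyrosine peptide and fluorescence counterscreens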
Of the large screens only hits and unclear results are named; the others gave an inactive call (follow-up assays come after a bar, where shown); [ ] = another dose, or the depositor's remark. Hits are enriched below; roughly 2.7% of the tested compounds scored in any of these assays.

CCc1ccc(/C=N/Nc2ncnc3nc[nH]c23)cc1	Hck-Nef inh 95 | Hck-Nef confirm active
Cc1cc2nc(CS(=O)(=O)c3ccccc3)cc(=O)n2[nH]1	none
Cc1ccccc1CC1(CO)CCCN(Cc2ccn[nH]2)C1 (stereo not given)	none
COc1ccc(C(=O)NC(=S)NC2CCSC2=O)cc1 (stereo not given)	none
COc1ccc2nc(SCC(=O)N(C)C3CCCCC3)c(C#N)cc2c1	none
COc1ccccc1C1/C(=C(/O)c2ccccc2)C(=O)C(=O)N1CC(C)O (stereo not given)	Hck-Nef inh 71.9 | Hck-Nef confirm inactive
COc1cc(/C=C2/C(=N)N3C(c4ccccc4)=CSC3=NC2=O)ccc1OCC(=O)O	Hck-Nef inh 79.0 | Hck-Nef confirm active
Cc1ccc(NC(=O)COc2ccc(/C=C3/SC(=Nc4ccccc4)N(Cc4cccnc4)C3=O)cc2)cc1	Hck-Nef inh 90.3 | Hck-Nef confirm active
O=C(NNC(=S)NC(=O)c1ccco1)c1ccc(F)cc1	Wee1 stabilizer 10.5
O=[N+]([O-])c1ccc2ncnc(Nc3ccc4c(c3)OCCO4)c2c1	none
COc1ccc(OC)c(-c2c3cc(O)c(=O)cc-3oc3cc(O)c(O)cc23)c1	14-3-3 Bad inh 75[fluorescence artefact?], Hck-Nef inh 54 | Hck-Nef confirm inactive
O=C(Nc1ccc(S(=O)(=O)Nc2nccs2)cc1)c1cc(-c2ccccn2)nc2ccccc12	Hck-Nef inh 51 | Hck-Nef confirm inactive
COc1ccc(Br)cc1/C=C/C(=O)NC(=S)Nc1ccc(Cl)c(C(=O)O)c1	Hck-Nef inh 58 | Hck-Nef confirm inactive
CN1C(=O)C(O)(CC(=O)c2cccc(-n3cccc3)c2)c2ccccc21 (stereo not given)	none
CCC(C)Nc1nc(N)c([N+](=O)[O-])c(Nc2cc(OC)ccc2OC)n1 (stereo not given)	Hck-Nef inh 52.5 | Hck-Nef confirm inactive
Cc1cccc(/C=N\Nc2cn[nH]c(=O)c2Cl)c1	none
COc1cc(NC(=O)C2CCN(S(=O)(=O)c3ccc(Cl)cc3)CC2)ccc1-n1cnnn1	none
Nc1nc(-c2ccc(C(=O)O)cc2)cs1	none
COc1ccccc1C1/C(=C(/O)c2ccccc2)C(=O)C(=O)N1CCO (stereo not given)	none
CCn1c2ccccc2c2cc(N=C3SC(CC(=O)Nc4ccccc4OC)C(=O)N3C)ccc21 (stereo not given)	none
CC1CCCN(C(=O)C2CCN(CC(C)c3ccccc3)CC2)C1 (stereo not given)	none
CCCOc1c(Br)cc(C2C3=C(CCCC3=O)N(CC)C3=C2C(=O)CCC3)cc1OC	none
Cc1nc(NC(=O)c2ccc(Br)s2)sc1C(=O)N(C)C	Wee1 stabilizer 10.7
C=CCn1c(SCC(=O)Nc2ccc(-c3nc4ccc(C)cc4s3)cc2)nnc1-c1ccncc1	none
CC1=C(C#N)c2nc(N)c(C#N)c(C)c2/C1=C\c1ccc(-c2ccccc2C(=O)O)o1	Hck-Nef inh 61 | Hck-Nef confirm inactive
O=C1/C(=C/c2ccco2)SC(=S)N1c1cccnc1	14-3-3 Bad inh 85.0, Hck-Nef inh 90.4 | Hck-Nef confirm inactive
COc1cc(/C=C2/C(C)=C(C#N)c3nc(N)c(C#N)c(C)c32)ccc1OCC(=O)O	none
COc1ccc(-n2c(=O)c3c(C)c(C)sc3n(Cc3cccc(F)c3)c2=O)c(OC)c1	none
CCCn1c(NC(=O)c2cccc(S(=O)(=O)N3CCCC3)c2)nc2ccccc21	Hck-Nef inh 52 | Hck-Nef confirm active
Cc1nc2c(C)cccc2cc1C(=O)N/N=C/c1ccc(N(C)C)cc1	none
COc1ccc(/C(C)=N/Nc2nc3ccccc3n3cnnc23)cc1OC	none
COc1cc(NC(=O)c2ccc(CNc3c(N4CCOCC4)c(=O)c3=O)cc2)cc(OC)c1	none
CC1(C)C(=O)OC(c2c(F)c(F)c(F)c(F)c2F)C2(CCCCC2)C1=O (stereo not given)	none
